Activity calls are given as the source filed them.
Key:
A549 = experiment: Growth inhibition of human A549 cells; assay type: functional
Malme-3M = experiment: Growth inhibition of human MALME-3M cells; assay type: functional
HL-60 = experiment: Growth inhibition of human HL60 cells; assay type: functional
NCI-H460 = experiment: Growth inhibition of human NCI-H460 cells; assay type: functional
A498 = experiment: Growth inhibition of human A498 cells; assay type: functional
SF-268 = experiment: Growth inhibition of human SF268 cells; assay type: functional
HCT-116 = experiment: Growth inhibition of human HCT116 cells; assay type: functional
NCI-H226 = experiment: Growth inhibition of human NCI-H226 cells; assay type: functional
M14 = experiment: Growth inhibition of human M14 cells; assay type: functional
MDA-MB-231 = experiment: Growth inhibition of human MDA-MB-231 cells; assay type: functional
KM12 = experiment: Growth inhibition of human KM12 cells; assay type: functional
NCI/ADR-RES = experiment: Growth inhibition of human NCI/ADR-RES cells; assay type: functional
EKVX = experiment: Growth inhibition of human EKVX cells; assay type: functional
SF-539 = experiment: Growth inhibition of human SF539 cells; assay type: functional
NCI-H322M = experiment: Growth inhibition of human NCI-H322M cells; assay type: functional
UO-31 = experiment: Growth inhibition of human UO31 cells; assay type: functional
[1] = Inhibition of 1,10-phenanthroline-induced HIF1 activation in T47D cells by TK-luciferase assay; assay type: cell-based; settings: Homo sapiens
Outline: (§1)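 HIF-1 reporter (pHRE-TK-Luc) assays in transfected PC-3 or T47D cells; HIF-1 induced by hypoxia or by the hypoxia mimetic 1,10-phenanthroline (10 μM); compounds at half-log concentrations; luciferase activity measured; IC50 from experiments in triplicate.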

786-0 = experiment: Growth inhibition of human 786-0 cells; assay type: functional
SR = experiment: Growth inhibition of human SR cells; assay type: functional
HT-29 = experiment: Growth inhibition of human HT29 cells; assay type: functional
BT-549 = experiment: Growth inhibition of human BT549 cells; assay type: functional
SK-OV-3 = experiment: Growth inhibition of human SK-OV3 cells; assay type: functional
SK-MEL-5 = experiment: Growth inhibition of human SK-MEL5 cells; assay type: functional
NCI-H522 = experiment: Growth inhibition of human NCI-H522 cells; assay type: functional
TK-10 = experiment: Growth inhibition of human TK10 cells; assay type: functional
HOP-62 = experiment: Growth inhibition of human HOP62 cells; assay type: functional
RXF 393 = experiment: Growth inhibition of human RXF393 cells; assay type: functional
K562 = experiment: Growth inhibition of human K562 cells; assay type: functional
SNB-19 = experiment: Growth inhibition of human SNB19 cells; assay type: functional
U-251 = experiment: Growth inhibition of human U251 cells; assay type: functional
Hs-578T = experiment: Growth inhibition of human HS578T cells; assay type: functional
CAKI-1 = experiment: Growth inhibition of human CAKI1 cells; assay type: functional
T47D = experiment: Inhibition of 1,10-phenanthroline-induced VEGF protein secretion in human T47D cells at 10 uM after 16 hrs by ELISA; assay type: functional, cell-based
Outline: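 T47D cells stimulated with 1,10-phenanthroline, compound at 10 μM; secreted VEGF in conditioned media by ELISA, normalized to cell-lysate protein.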

OVCAR-4 = experiment: Growth inhibition of human OVACAR4 cells; assay type: functional
MOLT-4 = experiment: Growth inhibition of human MOLT4 cells; assay type: functional
OVCAR-8 = experiment: Growth inhibition of human OVACAR8 cells; assay type: functional
[2] = Inhibition of 1,10-phenanthroline-induced HIF1 activation in PC3 cells by TK-luciferase assay; assay type: cell-based; settings: Homo sapiens, PC-3; outline: as §1
LOX IMVI = experiment: Growth inhibition of human LOXIMVI cells; assay type: functional
HCC 2998 = experiment: Growth inhibition of human HCC2998 cells; assay type: functional
[3] = read-out: Log LC50 (the source's name) (converted)

CCCc1cc(=O)c2c(OC)c3c(OC)cc(OC)cc3cc2o1
58.9 µM: GI50 (A549)
3.47 µM: GI50 (A498)
87.1 µM: GI50 (KM12)
37.2 µM: GI50 (TK-10)
83.2 µM: GI50 (Malme-3M)
26.3 µM: GI50 (HT-29)
69.2 µM: GI50 (LOX IMVI)
100 µM: GI50 (EKVX) | GI50 (SF-539)
66.1 µM: GI50 (BT-549)
85.1 µM: GI50 (NCI-H460)
39.8 µM: GI50 (SR) | GI50 (K562)
74.1 µM: GI50 (NCI/ADR-RES)
> 10 µM: IC50 [2]
45.7 µM: GI50 (SK-MEL-5)
42.7 µM: GI50 (HL-60) | GI50 (HCT-116) | GI50 (UO-31)
2 µM: IC50 [1]
inactive: Activity (T47D)
67.6 µM: GI50 (M14)
91.2 µM: GI50 (786-0)
> 100 µM: CC50 (A549; [3]) | TGI (A549; read-out: Log TGI (converted)) | CC50 (Malme-3M; [3]) | TGI (Malme-3M; read-out: Log TGI (converted)) | LC50 (HL-60) | TGI (HL-60; read-out: Log TGI (converted)) | CC50 (NCI-H460; [3]) | TGI (NCI-H460; read-out: Log TGI (converted)) | LC50 (A498) | TGI (A498; read-out: Log TGI (converted)) | GI50 (SF-268) | LC50 (SF-268) | TGI (SF-268; read-out: Log TGI (converted)) | TGI (HCT-116; read-out: Log TGI (converted)) | GI50 (NCI-H226) | CC50 (NCI-H226; [3]) | TGI (NCI-H226; read-out: Log TGI (converted)) | TGI (M14; read-out: Log TGI (converted)) | LC50 (MDA-MB-231) | TGI (MDA-MB-231; read-out: Log TGI (converted)) | CC50 (KM12; [3]) | TGI (KM12; read-out: Log TGI (converted)) | LC50 (concentration killing 50% of cells) (NCI/ADR-RES) | TGI (NCI/ADR-RES; read-out: Log TGI (converted)) | CC50 (EKVX; [3]) | TGI (EKVX; read-out: Log TGI (converted)) | LC50 (SF-539) | TGI (SF-539; read-out: Log TGI (converted)) | GI50 (NCI-H322M) | CC50 (NCI-H322M; [3]) | TGI (NCI-H322M; read-out: Log TGI (converted)) | LC50 (UO-31) | TGI (UO-31; read-out: Log TGI (converted)) | LC50 (786-0) | TGI (786-0; read-out: Log TGI (converted)) | CC50 (SR; [3]) | TGI (SR; read-out: Log TGI (converted)) | CC50 (HT-29; [3]) | TGI (HT-29; read-out: Log TGI (converted)) | LC50 (BT-549) | TGI (BT-549; read-out: Log TGI (converted)) | GI50 (SK-OV-3) | LC50 (SK-OV-3) | TGI (SK-OV-3; read-out: Log TGI (converted)) | LC50 (SK-MEL-5) | TGI (SK-MEL-5; read-out: Log TGI (converted)) | CC50 (NCI-H522; [3]) | TGI (NCI-H522; read-out: Log TGI (converted)) | LC50 (TK-10) | TGI (TK-10; read-out: Log TGI (converted)) | CC50 (HOP-62; [3]) | TGI (HOP-62; read-out: Log TGI (converted)) | GI50 (RXF 393) | LC50 (RXF 393) | TGI (RXF 393; read-out: Log TGI (converted)) | CC50 (K562; [3]) | TGI (K562; read-out: Log TGI (converted)) | GI50 (SNB-19) | LC50 (SNB-19) | TGI (SNB-19; read-out: Log TGI (converted)) | GI50 (U-251) | LC50 (U-251) | TGI (U-251; read-out: Log TGI (converted)) | LC50 (Hs-578T) | TGI (Hs-578T; read-out: Log TGI (converted)) | GI50 (CAKI-1) | LC50 (CAKI-1) | TGI (CAKI-1; read-out: Log TGI (converted)) | LC50 (OVCAR-4) | TGI (OVCAR-4; read-out: Log TGI (converted)) | GI50 (MOLT-4) | CC50 (MOLT-4; [3]) | GI50 (OVCAR-8) | LC50 (OVCAR-8) | TGI (OVCAR-8; read-out: Log TGI (converted)) | LC50 (LOX IMVI) | TGI (LOX IMVI; read-out: Log TGI (converted)) | GI50 (HCC 2998) | CC50 (HCC 2998; [3]) | TGI (HCC 2998; read-out: Log TGI (converted))
57.5 µM: GI50 (HOP-62)
30.2 µM: TGI (MOLT-4; read-out: Log TGI (converted))
81.3 µM: GI50 (OVCAR-4)
34.7 µM: CC50 (HCT-116; [3]) | LC50 (50% lethal concentration) (M14)
32.4 µM: GI50 (NCI-H522)
25.7 µM: GI50 (MDA-MB-231)
33.1 µM: GI50 (Hs-578T)

From ChEMBL document CHEMBL1141286, “Benzochromenones from the marine crinoid Comantheria rotula inhibit hypoxia-inducible factor-1 (HIF-1) in cell-based reporter assays and differentially suppress the growth of certain tumor cell lines” (J Nat Prod, 2007)
